Results: ChEMBL document CHEMBL3112482, “Nonclassical antifolates, part 5. Benzodiazepine analogs as a new class of DHFR inhibitors: synthesis, antitumor testing and molecular modeling study” (Eur J Med Chem, 2014)

How the values were obtained:
Assay type in all cases: functional
HOP-62 = assay: Growth inhibition of human HOP62 cells at 10 uM after 48 hrs; details: HOP-62, 48 h, read-out: GI
Summary of the method: (§1)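 Single-dose primary screen in the NCI 60 human tumour cell line panel, run at the NCI facility. The panel covers nine subpanels: leukaemia, non-small cell lung, colon, CNS, melanoma, ovarian, renal, prostate and breast. Read-out was percent growth of treated cells, shown as a mean graph and reported as percent growth inhibition.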

Cancer cell lines [1] = assay: Ratio of 5-FU LC50 to compound LC50 for human prostate cancer cells
Summary of the method: (§2)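 Compounds passing the NCI single-dose primary screen were retested across the 60 human tumour cell lines (nine subpanels) over a 5-log dose range. GI50, TGI and LC50 were recorded for each cell line, with 5-fluorouracil run as the reference drug. Subpanel values for compound and 5-FU were then compared.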

Cancer cell lines [2] = assay: Ratio of 5-FU LC50 to compound LC50 for human breast cancer cells; summary of the method: as §2
Cancer cell lines [3] = assay: Ratio of 5-FU LC50 to compound LC50 for human renal cancer cells; summary of the method: as §2
Cancer cell lines [4] = assay: Ratio of 5-FU LC50 to compound LC50 for human CNS cancer cells; summary of the method: as §2
Leukemia cell [5] = assay: Ratio of 5-FU LC50 to compound LC50 for human leukemia cells; summary of the method: as §2
Cancer cell lines [6] = assay: Ratio of 5-FU LC50 to compound LC50 for human non-small cell lung cancer cells; summary of the method: as §2
Cancer cell lines [7] = assay: Ratio of 5-FU TGI to compound TGI for human prostate cancer cells
Cancer cell lines [8] = assay: Ratio of 5-FU TGI to compound TGI for human ovarian cancer cells
Cancer cell lines [9] = assay: Ratio of 5-FU TGI to compound TGI for human renal cancer cells
Cancer cell lines [10] = assay: Ratio of 5-FU TGI to compound TGI for human colon cancer cells
Cancer cell lines [11] = assay: Ratio of 5-FU TGI to compound TGI for human CNS cancer cells
Melanoma cell [12] = assay: Ratio of 5-FU TGI to compound TGI for human melanoma cells
Cancer cell lines [13] = assay: Ratio of 5-FU TGI to compound TGI for human non-small cell lung cancer cells
Cancer cell lines [14] = assay: Ratio of 5-FU GI50 to compound GI50 for human prostate cancer cells; summary of the method: as §2
Cancer cell lines [15] = assay: Ratio of 5-FU GI50 to compound GI50 for human renal cancer cells; summary of the method: as §2
Melanoma cell [16] = assay: Ratio of 5-FU GI50 to compound GI50 for human melanoma cells; summary of the method: as §2
Leukemia cell [17] = assay: Ratio of 5-FU GI50 to compound GI50 for human leukemia cells; summary of the method: as §2
[18] = Cytotoxicity against human breast cancer cells at 10 uM after 48 hrs; details: Cancer cell lines; summary of the method: as §1
[19] = Cytotoxicity against human melanoma cells at 10 uM after 48 hrs; details: Melanoma cell; for CC50: read-out: LC50 (the source's name); summary of the method: as §1
[20] = Cytotoxicity against human colon cancer cells at 10 uM after 48 hrs; details: Cancer cell lines; for CC50: read-out: LC50 (the source's name); summary of the method: as §1
[21] = Cytotoxicity against human leukemia cells at 10 uM after 48 hrs; details: Leukemia cell
[22] = Cytotoxicity against human non-small cell lung cancer cells at 10 uM after 48 hrs; details: Cancer cell lines; for CC50: read-out: LC50 (the source's name); summary of the method: as §1
A498 = assay: Growth inhibition of human A498 cells at 10 uM after 48 hrs; details: A498, 48 h, read-out: GI; summary of the method: as §1
Malme-3M = assay: Growth inhibition of human MALME-3M cells at 10 uM after 48 hrs; details: read-out: GI; summary of the method: as §1
U-251 = assay: Growth inhibition of human U251 cells at 10 uM after 48 hrs; details: U-251, 48 h, read-out: GI
Summary of the method: (§3)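 NCI 60-cell-line disease-oriented human tumor panel, single-dose primary screen at 10 µM. Data given as mean-graph percent growth of treated cells, reported as percent growth inhibition (GI %).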

KM12 = assay: Growth inhibition of human KM12 cells at 10 uM after 48 hrs; details: KM12, 48 h, read-out: GI; summary of the method: as §1
HCT-15 = assay: Growth inhibition of human HCT15 cells at 10 uM after 48 hrs; details: HCT-15, 48 h, read-out: GI; summary of the method: as §1
COLO 205 = assay: Growth inhibition of human COLO205 cells at 10 uM after 48 hrs; details: COLO 205, 48 h, read-out: GI; summary of the method: as §1
NCI-H522 = assay: Growth inhibition of human NCI-H522 cells at 10 uM after 48 hrs; details: NCI-H522, 48 h, read-out: GI; summary of the method: as §1
[23] = Growth inhibition of human HOP92 cells at 10 uM after 48 hrs; details: HOP-92, 48 h, read-out: GI; summary of the method: as §1
DU-145 = assay: Growth inhibition of human DU145 cells at 10 uM after 48 hrs; details: DU-145, 48 h, read-out: GI; summary of the method: as §1
SN12C = assay: Growth inhibition of human SN12C cells at 10 uM after 48 hrs; details: read-out: GI; summary of the method: as §3
[24] = Growth inhibition of human RXF393 cells at 10 uM after 48 hrs; details: RXF 393, 48 h, read-out: GI; summary of the method: as §1
ACHN = assay: Growth inhibition of human ACHN cells at 10 uM after 48 hrs; details: read-out: GI; summary of the method: as §1
IGROV-1 = assay: Growth inhibition of human IGROV1 cells at 10 uM after 48 hrs; details: IGROV-1, 48 h, read-out: GI; summary of the method: as §1
UACC-62 = assay: Growth inhibition of human UACC62 cells at 10 uM after 48 hrs; details: UACC-62, 48 h, read-out: GI; summary of the method: as §3
SK-MEL-5 = assay: Growth inhibition of human SK-MEL-5 cells at 10 uM after 48 hrs; details: SK-MEL-5, 48 h, read-out: GI; summary of the method: as §3
HL-60(TB) = assay: Growth inhibition of human HL-60(TB) cells at 10 uM after 48 hrs; details: HL-60, 48 h, read-out: GI
Summary of the method: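 NCI 60-cell-line human tumour panel covering nine subpanels (leukaemia, non-small cell lung, colon, CNS, melanoma, ovarian, renal, prostate, breast), run at the NCI facility. Primary screen tested a single dose of each compound. Read-out was percent growth of treated cells versus untreated cells, reported from the mean graph as percentage growth inhibition.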

SMILES: COc1cc(/C=C2\CCCc3c2nc(N)nc3-c2cc(OC)c(OC)c(OC)c2)cc(OC)c1OC
- inhibition of growth at 10 µM (HOP-62): 82.2%
- RatioLC50 (Cancer cell lines [1]): 15
- RatioLC50 (Cancer cell lines [2]): 15
- RatioLC50 (Cancer cell lines [3]): 15
- RatioLC50 (Cancer cell lines [4]): 15
- RatioLC50 (Leukemia cell [5]): 15
- RatioLC50 (Cancer cell lines [6]): 15
- Ratio (Cancer cell lines [7]): 15
- Ratio (Cancer cell lines [8]): 15
- Ratio (Cancer cell lines [9]): 15
- Ratio (Cancer cell lines [10]): 15
- Ratio (Cancer cell lines [11]): 15
- Ratio (Melanoma cell [12]): 15
- Ratio (Cancer cell lines [13]): 15
- RatioGI50 (Cancer cell lines [14]): 15
- RatioGI50 (Cancer cell lines [15]): 15
- RatioGI50 (Melanoma cell [16]): 15
- RatioGI50 (Leukemia cell [17]): 15
- GI50 [18]: 2 µM
- LC50 (concentration killing 50% of cells) [18]: > 100 µM
- TGI [18]: 69.2 µM
- GI50 [19]: 1.3 µM
- TGI [19]: 20 µM
- CC50 [19]: > 100 µM
- GI50 [20]: 1.1 µM
- TGI [20]: 2.6 µM
- CC50 [20]: 68.3 µM
- GI50 [21]: 1.3 µM
- LC50 [21]: > 100 µM
- TGI [21]: 36.5 µM
- GI50 [22]: 1.7 µM
- TGI [22]: 42.5 µM
- CC50 [22]: > 100 µM
- inhibition of growth at 10 µM (A498): 99.5%

SMILES: COc1cc(/C=C2\CCCc3c2nc(C)nc3-c2cc(OC)c(OC)c(OC)c2)cc(OC)c1OC
- inhibition of growth at 10 µM (Malme-3M): 69.8%
- inhibition of growth at 10 µM (U-251): 90.2%
- inhibition of growth at 10 µM (KM12): 97.1%
- inhibition of growth at 10 µM (HCT-15): 95.8%
- inhibition of growth at 10 µM (COLO 205): 80.9%
- inhibition of growth at 10 µM (NCI-H522): 48.2%
- inhibition of growth at 10 µM [23]: < 30%
- inhibition of growth at 10 µM (HOP-62): 78%
- RatioLC50 (Cancer cell lines [1]): 15
- RatioLC50 (Cancer cell lines [2]): 15
- RatioLC50 (Cancer cell lines [3]): 15
- RatioLC50 (Cancer cell lines [4]): 15
- RatioLC50 (Leukemia cell [5]): 15
- RatioLC50 (Cancer cell lines [6]): 15
- Ratio (Cancer cell lines [7]): 15
- Ratio (Cancer cell lines [8]): 15
- Ratio (Cancer cell lines [9]): 15
- Ratio (Cancer cell lines [10]): 15
- Ratio (Cancer cell lines [11]): 15
- Ratio (Melanoma cell [12]): 15
- Ratio (Cancer cell lines [13]): 15
- RatioGI50 (Cancer cell lines [14]): 15
- RatioGI50 (Cancer cell lines [15]): 15
- RatioGI50 (Melanoma cell [16]): 15
- RatioGI50 (Leukemia cell [17]): 15
- GI50 [18]: 2.6 µM
- LC50 (concentration killing 50% of cells) [18]: > 100 µM
- TGI [18]: 80.8 µM
- GI50 [19]: 1.4 µM
- TGI [19]: 3.1 µM
- CC50 [19]: > 100 µM
- GI50 [20]: 0.9 µM
- TGI [20]: 67.3 µM
- CC50 [20]: 76.2 µM
- GI50 [21]: 1.1 µM
- LC50 [21]: > 100 µM
- TGI [21]: 62.5 µM
- GI50 [22]: 2.7 µM
- TGI [22]: > 100 µM
- CC50 [22]: > 100 µM
- inhibition of growth at 10 µM (DU-145): 95.1%
- inhibition of growth at 10 µM (SN12C): 89.2%
- inhibition of growth at 10 µM [24]: 77.4%
- inhibition of growth at 10 µM (ACHN): 87.5%
- inhibition of growth at 10 µM (A498): 83.7%
- inhibition of growth at 10 µM (IGROV-1): 69.3%
- inhibition of growth at 10 µM (UACC-62): 91%
- inhibition of growth at 10 µM (SK-MEL-5): 80.9%

SMILES: COc1cc(/C=C2\CCCC3=C(c4cc(OC)c(OC)c(OC)c4)Nc4ccccc4N=C32)cc(OC)c1OC
- inhibition of growth at 10 µM (HCT-15): 93.9%
- inhibition of growth at 10 µM (COLO 205): 99.8%
- inhibition of growth at 10 µM [23]: < 30%
- inhibition of growth at 10 µM (HL-60(TB)): 98.5%
- RatioLC50 (Cancer cell lines [1]): 11
- RatioLC50 (Cancer cell lines [2]): 11
- RatioLC50 (Cancer cell lines [3]): 11
- RatioLC50 (Cancer cell lines [4]): 11
- RatioLC50 (Leukemia cell [5]): 11
- RatioLC50 (Cancer cell lines [6]): 11
- Ratio (Cancer cell lines [7]): 11
- Ratio (Cancer cell lines [8]): 11
- Ratio (Cancer cell lines [9]): 11
- Ratio (Cancer cell lines [10]): 11
- Ratio (Cancer cell lines [11]): 11
- Ratio (Melanoma cell [12]): 11
- Ratio (Cancer cell lines [13]): 11
- RatioGI50 (Cancer cell lines [14]): 11
- RatioGI50 (Cancer cell lines [15]): 11
- RatioGI50 (Melanoma cell [16]): 11
- RatioGI50 (Leukemia cell [17]): 11
- GI50 [18]: 2.9 µM
- LC50 (concentration killing 50% of cells) [18]: 89.4 µM
- TGI [18]: 48.2 µM
- GI50 [19]: 1.7 µM
- TGI [19]: 5.6 µM
- CC50 [19]: 71.4 µM
- GI50 [20]: 1.6 µM
- TGI [20]: 5.2 µM
- CC50 [20]: 36.4 µM
- GI50 [21]: 1.4 µM
- LC50 [21]: > 100 µM
- TGI [21]: 5 µM
- GI50 [22]: 2.8 µM
- TGI [22]: 28 µM
- CC50 [22]: 73.6 µM
- inhibition of growth at 10 µM (DU-145): 95.1%
